Experiments:
Assay type in all cases: functional
[1] = tested on: MDA-MB-468; assay: Cytotoxicity against human MDA-MB-468 cells assessed as growth inhibition at 10 uM after 48 hrs by SRB assay; conditions: MDA-MB-468, 48 h, read-out: GI
In short: (§1)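 Single-dose screen at 10µM across the sixty-cell-line panel. Percentage growth is derived from SRB-stain OD taken just before compound exposure, after 48 hrs exposure, and in vehicle-treated controls. Negative values indicate cytotoxicity.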

[2] = tested on: TK-10; assay: Cytotoxicity against human TK10 cells assessed as growth inhibition at 10 uM after 48 hrs by SRB assay; conditions: TK-10, 48 h, read-out: GI; in short: as §1
[3] = tested on: A498; assay: Cytotoxicity against human A498 cells assessed as growth inhibition at 10 uM after 48 hrs by SRB assay; conditions: A498, 48 h, read-out: GI; in short: as §1
[4] = Cytotoxicity against human OVCAR5 cells assessed as growth inhibition at 10 uM after 48 hrs by SRB assay; conditions: OVCAR-5, 48 h, read-out: GI; in short: as §1
[5] = tested on: NCI-H226; assay: Cytotoxicity against human NCI-H226 cells assessed as growth inhibition at 10 uM after 48 hrs by SRB assay; conditions: NCI-H226, 48 h, read-out: GI; in short: as §1

| Compound | inhibition of growth at 10 µM [1] [%] | inhibition of growth at 10 µM [2] [%] | inhibition of growth at 10 µM [3] [%] | inhibition of growth at 10 µM [4] [%] | inhibition of growth at 10 µM [5] [%] |
| --- | --- | --- | --- | --- | --- |
| CN1C(=O)C(=Cc2cn(Cc3ccc(F)cc3)c3ccc(Cl)cc23)C(=O)N(C)C1=O | -70 | 19 | -95 | -19 | -79 |
| COC(=O)c1ccc(Cn2cc(C=C3C(=O)N(C)C(=O)N(C)C3=O)c3cc(C(=O)OC)ccc32)cc1 | 99 | 113 | 105 | 98 | 88 |

From ChEMBL document CHEMBL3102840, “Synthesis and anti-proliferative activity of aromatic substituted 5-((1-benzyl-1H-indol-3-yl)methylene)-1,3-dimethylpyrimidine-2,4,6(1H,3H,5H)-trione analogs against human tumor cell lines” (2014)
